Tests used:
[1] = Irreversible inhibition of SARS coronavirus Urbani 3CL protease (9985 to 10902) using TAMRA-SITSAVLQSGFRKMK(DABCYL)-OH as substrate measured for 10 mins by FRET assay
Outline: (§1)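 SARS CoV-1 3CLpro FRET assay; each value calculated from at least eight data points, with at least two independent determinations.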

[2] = system: SARS coronavirus Urbani; test: Irreversible inhibition of SARS coronavirus Urbani 3CL protease (9985 to 10902) assessed as first order inhibition rate constant (Kobs/I ratio) using TAMRA-SITSAVLQSGFRKMK(DABCYL)-OH as substrate measured for 10 mins by FRET assay
Outline: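 SARS CoV-1 3CL protease activity was monitored by a FRET read-out. Irreversible, time-dependent inactivation was expressed as kobs/I. Each value was calculated from at least eight data points, with at least two independent determinations.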

[3] = Reversible inhibition of SARS coronavirus Urbani 3CL protease(9985 to 10902) using TAMRA-SITSAVLQSGFRKMK(DABCYL)-OH as substrate measured for 10 mins by FRET assay; outline: as §1
[4] = system: SARS-CoV; test: Antiviral activity against SARS COV-1 infected in monkey vero 76 cells assessed as reduction in virus-induced cytopathic effect measured after 66 hrs by neutral red method or cell titer glo-based luminescence assay; assay type: functional, organism-based; conditions: Severe acute respiratory syndrome-related coronavirus
[5] = Permeability of compound in human Caco-2 cells; assay type: ADME, cell-based
[6] = system: SARS coronavirus Urbani; test: Irreversible inhibition of SARS coronavirus Urbani 3CL protease (9985 to 10902) at 1 uM using TAMRA-SITSAVLQSGFRKMK(DABCYL)-OH as substrate measured for 10 mins by FRET assay relative to control
[7] = Solubility of the compound in vehicle formulations; assay type: physicochemical
[8] = Glutathione reactivity in pH 7.8 Tris buffer assessed as half-life at 1 uM measured after 30 mins by LC/MS analysis; assay type: ADME
[9] = Metabolic stability in human plasma assessed as half-life at 1 uM incubated for 60 mins by LC/MS analysis; assay type: ADME, cell-free

COc1cccc2[nH]c(C(=O)N[C@@H](CC(C)C)C(=O)N[C@@H](C[C@@H]3CCNC3=O)C(=O)COC(=O)C(C)(C)C)cc12
IC50 [1]: 230 nM

COc1cccc2[nH]c(C(=O)N[C@@H](CC(C)C)C(=O)N[C@@H](C[C@@H]3CCNC3=O)C(=O)COC(=O)c3c(F)cccc3F)cc12
K [2]: 12800 M⁻¹ s⁻¹

COc1cccc2[nH]c(C(=O)N[C@@H](CC(C)C)C(=O)N[C@@H](C[C@@H]3CCNC3=O)C(=O)COC(=O)c3ccc(C#N)cc3F)cc12
K [2]: 13300 M⁻¹ s⁻¹

CC(C)C[C@H](NC(=O)c1nc2ccccc2[nH]1)C(=O)N[C@@H](C[C@@H]1CCNC1=O)C(=O)COC(=O)c1c(Cl)cccc1Cl
K [2]: 30300 M⁻¹ s⁻¹

COCC(=O)[C@H](C[C@@H]1CCNC1=O)NC(=O)[C@H](CC(C)(C)C)NC(=O)c1cc2c(OC)cccc2[nH]1
IC50 [3]: 35 nM | EC50 [4]: 32000 nM

COCC(=O)[C@H](C[C@@H]1CCNC1=O)NC(=O)[C@H](CC(C)(C)C)NC(=O)[C@H]1CCCO1
IC50 [3]: 1080 nM | EC50 [4]: > 100000 nM

COc1cccc2[nH]c(C(=O)N(C)[C@@H](CC(C)C)C(=O)N[C@@H](C[C@@H]3CCNC3=O)C(=O)CO)cc12
permeability [5]: Impermeable | IC50 [3]: 83 nM | EC50 [4]: 19000 nM

CC(C)C[C@H](NC(=O)OC(C)(C)C)C(=O)N[C@@H](C[C@@H]1CCNC1=O)C(=O)COC(=O)c1c(Cl)cccc1Cl
inhibition [6]: 24%

COc1cccc2[nH]c(C(=O)N[C@@H](CC(C)(C)C)C(=O)N[C@@H](C[C@@H]3CCNC3=O)C(=O)CO)cc12
permeability [5]: Impermeable | IC50 [3]: 7 nM | EC50 [4]: 10000 nM

CC(C)C[C@H](NC(=O)c1cc2ccccc2[nH]1)C(=O)N[C@@H](C[C@@H]1CCNC1=O)C(=O)CO
IC50 [3]: 38 nM | EC50 [4]: 20000 nM

COc1cccc2[nH]c(C(=O)N[C@@H](CC(C)C)C(=O)N[C@@H](C[C@@H]3CCNC3=O)C(=O)COC(=O)c3ccc(Cl)cc3O)cc12
K [2]: 11500 M⁻¹ s⁻¹

CC(C)(C)C[C@H](NC(=O)c1cc2ccccc2[nH]1)C(=O)N[C@@H](C[C@@H]1CCNC1=O)C(=O)CO
IC50 [3]: 20 nM | EC50 [4]: 17000 nM

CC(C)(C)C[C@H](NC(=O)[C@H]1CCCO1)C(=O)N[C@@H](C[C@@H]1CCNC1=O)C(=O)CO
IC50 [3]: 91 nM | EC50 [4]: 33000 nM

CCOCC(=O)[C@H](C[C@@H]1CCNC1=O)NC(=O)[C@H](CC(C)(C)C)NC(=O)c1cc2ccccc2[nH]1
IC50 [3]: 112 nM | EC50 [4]: 20000 nM

COc1cccc2[nH]c(C(=O)N[C@@H](CCC(C)C)C(=O)N[C@@H](C[C@@H]3CCNC3=O)C(=O)CO)cc12
permeability [5]: Impermeable | IC50 [3]: 34 nM | EC50 [4]: 33000 nM

COc1cccc2[nH]c(C(=O)N[C@@H](CC(C)C)C(=O)N[C@@H](C[C@@H]3CCNC3=O)C(=O)COC(=O)c3ccc(C)cc3)cc12
IC50 [1]: 87 nM

COc1cccc2[nH]c(C(=O)N[C@@H](CC(C)C)C(=O)N[C@@H](C[C@@H]3CCNC3=O)C(=O)CCl)cc12
K [2]: 283000 M⁻¹ s⁻¹

COCC(=O)[C@H](C[C@@H]1CCNC1=O)NC(=O)[C@H](CC(C)C)NC(=O)c1cc2c(OC)cccc2[nH]1
IC50 [3]: 53 nM | EC50 [4]: 31000 nM

COc1cccc2[nH]c(C(=O)N[C@@H](CC3CCCCC3)C(=O)N[C@@H](C[C@@H]3CCNC3=O)C(=O)CO)cc12
permeability [5]: Impermeable | IC50 [3]: 44 nM | EC50 [4]: 14000 nM

COc1cccc2[nH]c(C(=O)N[C@@H](CC(C)C)C(=O)N[C@@H](C[C@@H]3CCNC3=O)C(=O)COC(=O)c3ccccc3C#N)cc12
IC50 [1]: 17 nM

COc1cccc2[nH]c(C(=O)N[C@@H](Cc3ccccc3)C(=O)N[C@@H](C[C@@H]3CCNC3=O)C(=O)CO)cc12
permeability [5]: Impermeable | IC50 [3]: 103 nM | EC50 [4]: 47000 nM

COc1cccc2[nH]c(C(=O)N[C@@H](CC(C)C)C(=O)N[C@@H](C[C@@H]3CCNC3=O)C(=O)COC(C)=O)cc12
IC50 [1]: 220 nM

COc1cccc2[nH]c(C(=O)N[C@@H](CC(C)C)C(=O)N[C@@H](C[C@@H]3CCNC3=O)C(=O)COC(=O)c3ccc(Cl)cc3)cc12
IC50 [1]: 97 nM

COc1cccc2[nH]c(C(=O)N[C@@H](CC(C)C)C(=O)N[C@@H](C[C@@H]3CCNC3=O)C(=O)COC(=O)c3c(Cl)cccc3Cl)cc12
solubility [7]: Insoluble | half-life at 1 µM [8]: > 1 h | EC50 [4]: 290 nM | K [2]: 63000 M⁻¹ s⁻¹ | half-life at 1 µM [9]: > 4 h

CC(C)C[C@H](NC(=O)[C@H]1CCCO1)C(=O)N[C@@H](C[C@@H]1CCNC1=O)C(=O)COC(=O)c1c(Cl)cccc1Cl
K [2]: 5830 M⁻¹ s⁻¹

COc1cccc2[nH]c(C(=O)N[C@@H](CC(C)C)C(=O)N[C@@H](C[C@@H]3CCNC3=O)C(=O)COC(=O)c3ccc(F)cc3)cc12
IC50 [1]: 82 nM

CC(=O)N[C@@H](CC(C)C)C(=O)N[C@@H](C[C@@H]1CCNC1=O)C(=O)COC(=O)c1c(Cl)cccc1Cl
IC50 [1]: 1030 nM

COc1cccc2[nH]c(C(=O)N[C@@H](CC(C)C)C(=O)N[C@@H](C[C@@H]3CCNC3=O)C(=O)COC(=O)c3c(C)cccc3C)cc12
IC50 [1]: 74 nM

COCC(=O)[C@H](C[C@@H]1CCNC1=O)NC(=O)[C@H](CC(C)(C)C)NC(=O)c1cc2ccccc2[nH]1
IC50 [3]: 105 nM | EC50 [4]: 46000 nM

COc1cccc2[nH]c(C(=O)N[C@@H](CC(C)C)C(=O)N[C@@H](C[C@@H]3CCNC3=O)C(=O)COC(=O)C3CC3)cc12
IC50 [1]: 182 nM

COc1cccc(OC)c1C(=O)OCC(=O)[C@H](C[C@@H]1CCNC1=O)NC(=O)[C@H](CC(C)C)NC(=O)c1cc2c(OC)cccc2[nH]1
IC50 [1]: 205 nM

COc1ccc(C(=O)OCC(=O)[C@H](C[C@@H]2CCNC2=O)NC(=O)[C@H](CC(C)C)NC(=O)c2cc3c(OC)cccc3[nH]2)cc1
IC50 [1]: 79 nM

COc1cccc2[nH]c(C(=O)N[C@@H](CC(C)C)C(=O)N[C@@H](C[C@@H]3CCNC3=O)C(=O)COC(=O)c3ccc(C#N)cc3)cc12
IC50 [1]: 53 nM

COCC(=O)[C@H](C[C@@H]1CCNC1=O)NC(=O)[C@H](CC(C)C)NC(=O)c1cc2ccccc2[nH]1
IC50 [3]: 131 nM | EC50 [4]: 45000 nM

COc1cccc2[nH]c(C(=O)N[C@@H](CC(C)C)C(=O)N[C@@H](C[C@@H]3CCNC3=O)C(=O)COC(=O)c3ccccc3)cc12
IC50 [1]: 86 nM

CCCC[C@H](NC(=O)c1cc2c(OC)cccc2[nH]1)C(=O)N[C@@H](C[C@@H]1CCNC1=O)C(=O)CO
permeability [5]: Impermeable | IC50 [3]: 20 nM | EC50 [4]: 10000 nM
